The values below come from ChEMBL document CHEMBL1141336, “Isolation and structure elucidation of kadlongilactones C-F from Kadsura longipedunculata by NMR spectroscopy and DFT computational methods” (J Nat Prod, 2007).

The test system of test [1] is HT-29. The test is described as follows: Cytotoxicity against human HT29 cells after 72 hrs by SRB assay. Format: functional, cell-based. Conditions: HT-29, 72 h. Summed up:
(§1)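 Adherent tumour cells were seeded in 96-well plates 24 h before dosing and exposed continuously to a series of compound concentrations for 72 h. Cells were then fixed and stained with sulforhodamine B to read out cytotoxicity.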
Background: In SRB staining, fixed cells bind dye roughly in proportion to their protein.

The test system of test [2] is K562. The test is described as follows: Cytotoxicity against human K562 cells after 72 hrs by trypan blue exclusion method. The settings on record: K562, 72 h.
In test [3] the test system is A549. Put plainly: Cytotoxicity against human A549 cells after 72 hrs by SRB assay. Format: functional, cell-based. The settings on record: A549, 72 h. The essentials:
as §1

The structures appear in SMILES notation. Structures can show the parent of a compound that is named as a salt.

Regarding `CC(=O)[C@]1(N)Cc2c(O)c3c(c(O)c2[C@@H](O[C@H]2C[C@H](O)[C@H](O)CO2)C1)C(=O)c1ccccc1C3=O` [AMRUBICIN HYDROCHLORIDE], the IC50 was 4360 nM in test [1], 1260 nM in test [2] and 820 nM in test [3].

With `CC1=C[C@@H]2CC3=C([C@H](O)C[C@]4(C)[C@H]3C[C@]3(O)C=C5C=CC(=O)OC(C)(C)[C@@H]5CC[C@@H]43)[C@H](C)[C@@H]2OC1=O` [KADLONGILACTONE A], the IC50 in test [1] turned out to be 1440 nM; in test [2], 3440 nM; in test [3] it was 1240 nM.

Regarding `CC1=C[C@@H]2CC3=C([C@@H](O)C[C@]4(C)[C@H]3C[C@]3(O)C=C5C=CC(=O)OC(C)(C)[C@@H]5CC[C@@H]43)[C@H](C)[C@@H]2OC1=O` [KADLONGILACTONE D], the concentration for half-maximal inhibition (IC50) in test [1] is 1640 nM; in test [2], 1920 nM; in test [3], 490 nM.

Regarding `CO[C@H]1C[C@]2(C)[C@@H](C[C@]3(O)C=C4C=CC(=O)OC(C)(C)[C@@H]4CC[C@@H]23)C2=C1[C@H](C)[C@@H]1OC(=O)C(C)=C[C@@H]1C2` [KADLONGILACTONE E], the IC50 in test [1] is 1320 nM; in test [2], 3350 nM; in test [3] it was 880 nM.

Take `CO[C@@H]1C[C@]2(C)[C@@H](C[C@]3(O)C=C4C=CC(=O)OC(C)(C)[C@@H]4CC[C@@H]23)C2=C1[C@H](C)[C@@H]1OC(=O)C(C)=C[C@@H]1C2` [KADLONGILACTONE C]: the results for the IC50 in test [1], in test [2] and in test [3] were 2080 nM, 3610 nM and 1450 nM, respectively.

For orientation: IC50 means the concentration needed to halve the response being measured. A low value points to higher potency.
